pIC50: −log10 of the molar value. Calls of active or inactive are those of the source. No cut-off for these calls is given here.
Key:
Type in all cases: functional, cell-based
MCF7 = assay: Cytotoxicity against human MCF7 cells assessed as reduction in cell viability at 100 uM after 24 hrs by MTT assay
How it was run: (§1)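 Human cancer lines grown in DMEM or RPMI-1640 with 10% FBS plus penicillin–streptomycin, 5% CO2, 37 °C. MTT read-out, viable-cell percentage measured at 490 nm. Doxorubicin hydrochloride as positive control.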

HepG2 = assay: Cytotoxicity against human HepG2 cells assessed as reduction in cell viability at 100 uM after 24 hrs by MTT assay; how it was run: as §1
HT-29 = assay: Cytotoxicity against human HT-29 cells assessed as reduction in cell viability at 100 uM after 24 hrs by MTT assay; how it was run: as §1
HeLa = assay: Cytotoxicity against human HeLa cells assessed as reduction in cell viability at 100 uM after 24 hrs by MTT assay; how it was run: as §1
Murine T-cell line = assay: Immunosuppressive activity in C57BL/6 mouse T cells assessed as inhibition of ConA-induced cell proliferation by MTT assay; settings: C57BL/6, T-cell
How it was run: (§2)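 Splenocytes from male C57BL/6 mice (6–8 weeks), red cells lysed, in RPMI 1640 with 10% FBS. 5 × 10^5 cells per well, 5% CO2, 37 °C, 24 h. Stimulated with ConA 5 μg/mL (T cells) or LPS 10 μg/mL (B cells). MTT added for 4 h, pellet dissolved in DMSO, read at 490 nm. CsA and MMF as positive controls.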

B-cell line = assay: Immunosuppressive activity in C57BL/6 mouse B cells assessed as inhibition of LPS-induced cell proliferation by MTT assay; settings: C57BL/6, B-cell; how it was run: as §2

SMILES | Activity (MCF7) | Activity (HepG2) | Activity (HT-29) | Activity (HeLa) | pIC50 (Murine T-cell line) | pIC50 (B-cell line)
C=C[C@H]1CN2CC[C@]3(C(=O)Nc4ccccc43)[C@@H]2C[C@@H]1/C(=C\OC)C(=O)OC | inactive | inactive | inactive | inactive | – | –
CC[C@@H]1C[N@@+]2([O-])CCc3c([nH]c4ccccc34)[C@@H]2C[C@@H]1/C(=C\OC)C(=O)OC | inactive | inactive | inactive | inactive | – | –
CC[C@@H]1CN2CC[C@@]3(C(=O)Nc4ccccc43)[C@@H]2C[C@@H]1/C(=C\OC)C(=O)OC | inactive | inactive | inactive | inactive | – | –
CC[C@@H]1C[N@+]2([O-])CCc3c([nH]c4ccccc34)[C@@H]2C[C@@H]1/C(=C\OC)C(=O)OC | inactive | inactive | inactive | inactive | – | –
C=C[C@@H]1CN2CC[C@@]3(C(=O)Nc4ccccc43)[C@@H]2C[C@@H]1/C(=C\OC)C(=O)OC | inactive | inactive | inactive | inactive | – | –
CC[C@@H]1CN2CCc3c([nH]c4ccccc34)C2=C2OC(=O)C(C(=O)OC)=C21 | inactive | inactive | inactive | inactive | – | –
CC[C@H]1CN2CCc3c([nH]c4ccccc34)[C@@H]2C[C@@H]1/C(=C\OC)C(=O)OC (stereo in doubt; 13) | inactive | inactive | inactive | inactive | – | –
CC[C@H]1C[N@@+]2([O-])CCc3c([nH]c4ccccc34)[C@@H]2C[C@@H]1/C(=C\OC)C(=O)OC | inactive | inactive | inactive | inactive | – | –
C=C[C@H]1C[N@+]2([O-])CCc3c([nH]c4ccccc34)[C@@H]2C[C@@H]1/C(=C\OC)C(=O)OC | inactive | inactive | inactive | inactive | – | –
COC(=O)[C@H]1[C@H]2C[C@H]3c4[nH]c5ccccc5c4CCN3C[C@@H]2CC[C@@H]1O [CORYNANTHEINE] | inactive | inactive | inactive | inactive | 4.56 | 4.39
CC[C@H]1CN2CCc3c([nH]c4ccccc34)[C@@H]2C[C@@H]1/C(=C\OC)C(=O)OC (stereo in doubt; 14) | inactive | inactive | inactive | inactive | – | –
CC[C@@H]1CN2CCc3c([nH]c4ccccc34)[C@@H]2C[C@@H]1/C(=C\OC)C(=O)OC | inactive | inactive | inactive | inactive | – | –
CC[C@@H]1CN2C=Cc3c([nH]c4ccccc34)C2=C2OC(=O)C(C=O)=C21 | inactive | inactive | inactive | inactive | – | –
CC[C@@H]1CN2CC[C@]3(C(=O)Nc4ccccc43)[C@@H]2C[C@@H]1/C(=C\OC)C(=O)OC | inactive | inactive | inactive | inactive | – | –
C=C[C@H]1C[N@@+]2([O-])CCc3c([nH]c4ccccc34)[C@@H]2C[C@@H]1/C(=C\OC)C(=O)OC | inactive | inactive | inactive | inactive | – | –
C=C[C@H]1CN2CCc3c([nH]c4ccccc34)[C@@H]2C[C@@H]1/C(=C\OC)C(=O)OC | inactive | inactive | inactive | inactive | 4.77 | 4.87

From ChEMBL document CHEMBL4196132, “Alkaloids with Immunosuppressive Activity from the Bark of Pausinystalia yohimbe” (J Nat Prod, 2018)
